According to ChEMBL document CHEMBL3865847, “The synthesis and biological evaluation of alkyl and benzyl naphthyridinium analogs of eupolauridine as potential antimicrobial and cytotoxic agents” (Bioorg Med Chem, 2016):
“And” between values parts separate entries of the source, which are not always exact repeats. Equal entries are not always repeated.

How the values were obtained:
[1] = Cytotoxicity against human SKOV3 cells assessed as cell growth inhibition after 48 hrs by neutral red dye based assay; format: functional; conditions: SK-OV-3, 48 h
Procedure, shortened: (§1)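 Cells kept in RPMI-1640 with 10% bovine serum and 60 µg/mL amikacin, 37 °C, 5% CO2. Seeded at 25,000 cells/well, left 24 h to adhere. Samples diluted in RPMI added, highest final concentration 10 µg/mL. Growth measured by neutral red uptake after 48 h exposure.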

[2] = Inhibition of Candida albicans DNA topoisomerase 1 using pHOT1 as substrate after 30 mins by agarose gel electrophoresis
Procedure, shortened: (§2)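 Relaxation of supercoiled to relaxed DNA by TopoI measured with a commercial TopoI drug kit following kit protocol. IC50 calculated from dose-response curves of % inhibition versus concentration.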

Candida albicans = experiment: Antimicrobial activity against Candida albicans B311; format: functional
Procedure, shortened: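 Cultured in Sabouraud dextrose broth 24 h, counted by hemocytometer, diluted to 10,000 CFU/mL. Added to serially diluted samples in 96-well plates, top final concentration 50 µg/mL (≤2.5% DMSO), incubated 37 °C. Growth by A630. MIC is the lowest concentration giving 80% inhibition against controls; IC50 from concentration versus % growth plots.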

Cryptococcus neoformans = experiment: Antimicrobial activity against Cryptococcus neoformans ATCC 52657; format: functional
Procedure, shortened: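 Grown in mycophil broth 72 h, hemocytometer-counted, diluted to 200,000 CFU/mL. Exposed to diluted samples in 96-well plates, maximum final 50 µg/mL (DMSO up to 2.5%), incubated 30 °C. A630 readout. MIC is the lowest concentration inhibiting 80% of growth versus controls; IC50 read from concentration versus % growth graphs.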

Plasmodium falciparum = experiment: Antimalarial activity against Plasmodium falciparum D6 infected in RBC after 48 hrs by lactate dehydrogenase assay; format: functional; conditions: D6, 48 h
Procedure, shortened: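 Parasites grown in A+ human erythrocytes in RPMI 1640 with 10% A+ human serum, 25 mM HEPES, 27 mM bicarbonate, 60 µg/mL amikacin, 37 °C under 90% N2/5% O2/5% CO2. Infected cells exposed 48 h in microtiter wells, highest concentration 4.8 µg/mL. Growth read by Malstat reagent (parasite LDH) with nitro blue tetrazolium reduction, absorbance 630 nm.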

[3] = Selectivity index, ratio of IC50 for human DNA topoisomerase 1 to IC50 for Candida albicans DNA topoisomerase 1
[4] = Cytotoxicity against African green monkey Vero cells assessed as cell growth inhibition at 10 ug/ml after 48 hrs by neutral red dye based assay; format: toxicity; conditions: chlorocebus sabaeus; procedure, shortened: as §1
[5] = Cytotoxicity against human SK-MEL cells assessed as cell growth inhibition after 48 hrs by neutral red dye based assay; format: functional; procedure, shortened: as §1
DNA topoisomerase 1 = biological target: T1, DNA topoisomerase 1 (Homo sapiens, UniProt P11387); experiment: Inhibition of human DNA topoisomerase 1 using pHOT1 as substrate after 30 mins by agarose gel electrophoresis; procedure, shortened: as §2
T1 sequence (P11387 whole entry): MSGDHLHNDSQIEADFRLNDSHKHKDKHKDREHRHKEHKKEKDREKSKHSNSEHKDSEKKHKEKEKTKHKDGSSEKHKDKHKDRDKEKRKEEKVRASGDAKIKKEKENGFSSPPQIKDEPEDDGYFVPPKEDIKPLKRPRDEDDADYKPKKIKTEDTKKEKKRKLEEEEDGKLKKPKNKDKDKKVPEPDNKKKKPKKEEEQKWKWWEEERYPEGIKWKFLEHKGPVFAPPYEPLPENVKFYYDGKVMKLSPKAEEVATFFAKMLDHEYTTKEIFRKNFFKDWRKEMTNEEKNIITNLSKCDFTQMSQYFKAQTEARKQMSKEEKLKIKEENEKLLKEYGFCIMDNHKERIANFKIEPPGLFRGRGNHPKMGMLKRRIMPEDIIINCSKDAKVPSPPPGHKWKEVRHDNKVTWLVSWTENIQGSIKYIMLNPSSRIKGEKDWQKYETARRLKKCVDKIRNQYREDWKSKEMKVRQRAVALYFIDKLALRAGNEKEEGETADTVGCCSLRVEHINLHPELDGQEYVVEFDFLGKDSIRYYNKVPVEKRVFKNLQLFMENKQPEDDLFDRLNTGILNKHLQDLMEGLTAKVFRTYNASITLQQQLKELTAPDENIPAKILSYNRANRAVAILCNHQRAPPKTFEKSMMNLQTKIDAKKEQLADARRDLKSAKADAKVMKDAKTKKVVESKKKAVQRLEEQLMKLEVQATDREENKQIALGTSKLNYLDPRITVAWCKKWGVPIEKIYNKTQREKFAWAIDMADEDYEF

[6] = Cytotoxicity against human KB cells assessed as cell growth inhibition after 48 hrs by neutral red dye based assay; format: functional; procedure, shortened: as §1
[7] = tested on: Mycobacterium intracellulare; experiment: Antimicrobial activity against Mycobacterium intracellulare ATCC 23068; format: functional
Procedure, shortened: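 Mycobacterium grown 72 h in Middlebrook medium with OADC supplement, diluted 1:30 in broth. Incubated at 37 °C with diluted samples in 96-well plates, highest final 50 µg/mL, DMSO at most 2.5%. Absorbance at 630 nm. MIC = lowest concentration with 80% growth inhibition relative to controls; IC50 from concentration versus % growth plots.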

[8] = Cytotoxicity against human BT549 cells assessed as cell growth inhibition after 48 hrs by neutral red dye based assay; format: functional; conditions: BT-549, 48 h; procedure, shortened: as §1

Row | IC50 [2] [µg/mL] | IC50 (Candida albicans) [µg/mL] | MIC80 (Candida albicans) [µg/mL] | IC50 (Cryptococcus neoformans) [µg/mL] | MIC80 (Cryptococcus neoformans) [µg/mL] | IC50 (Plasmodium falciparum) [µg/mL] | Ratio IC50 [3] | IC50 (DNA topoisomerase 1) [µM] | MIC80 [7] [µg/mL] | Compound | IC50 [1] [µg/mL] | Activity [4] | IC50 [5] [µg/mL] | IC50 [6] [µg/mL] | IC50 [8] [µg/mL]
1 | 32 | 5.33 | 6.25 | 0.58 | 1.56 | 0.015 | 0.71 | 109 | – | Fc1ccc(C[n+]2ccc3ccnc4c3c2-c2ccccc2-4)c(F)c1.[Br-] | 2.8 | Non-Toxic | 6.2 | – | –
2 | 18 | – | – | 1.19 | 6.25 | 0.035 | 0.86 | 50 | 50 | O=[N+]([O-])c1ccc(C[n+]2ccc3ccnc4c3c2-c2ccccc2-4)cc1.[Br-] | 0.62 | Non-Toxic | 4.9 | 1.8 | 4
3 | 0.425 | 16.1 | 25 | 0.37 | 1.56 | 0.028 | 0.94 | 1.02 | 50 | C[n+]1ccc2c3c(nc4cc5c(cc42)OCO5)-c2ccccc2-c31.[I-] | 1.2 | Non-Toxic | 5 | 4.2 | 1.2
4 | 5 | – | – | 8 | 50 | 0.11 | 1.11 | 12.5 | – | Cc1cc2cc[n+](C)c3c2c(n1)-c1ccccc1-3.[I-] | – | Non-Toxic | – | – | –
5 | – | – | – | – | – | < 0.02 | – | – | – | CCN(CC)CCCC(C)Nc1ccnc2cc(Cl)ccc12 (stereo unspecified) [CHLOROQUINE] | – | – | – | – | –
6 | 50 | – | – | 6.18 | 25 | 0.17 | 0.91 | 136 | – | O=C(C[n+]1ccc2ccnc3c2c1-c1ccccc1-3)c1ccccc1.[Br-] | 6 | Non-Toxic | – | > 10 | > 10
7 | 0.52 | 5.17 | 12.5 | 0.57 | 3.12 | 0.0094 | 1 | 1.11 | – | [Br-].c1ccc(C[n+]2ccc3c4c(nc5cc6c(cc53)OCO6)-c3ccccc3-c42)cc1 | 0.6 | Non-Toxic | 0.55 | 1 | 1.3
8 | 5.75 | 16.7 | 25 | 0.7 | 1.56 | 0.032 | 1.15 | 12.3 | 50 | COc1ccc2c(c1)-c1c3c-2nccc3cc[n+]1Cc1ccccc1.[Br-] | 0.15 | Non-Toxic | 1.5 | 0.2 | 1.1
9 | 11 | 13.3 | 25 | 0.82 | 1.56 | 0.095 | 0.92 | 30.8 | – | Cc1cc2cc[n+](Cc3ccccc3)c3c2c(n1)-c1ccccc1-3.[Br-] | 1.7 | Non-Toxic | 4.2 | > 10 | 3.5
10 | 10 | – | – | 10 | 50 | 0.06 | 1 | 28.9 | – | C[n+]1ccc2ccnc3c2c1-c1ccccc1-3.[I-] | > 10 | Non-Toxic | – | – | –
11 | 40 | 9.33 | 12.5 | 0.87 | 3.12 | 0.017 | 0.8 | 127 | – | Fc1ccc(C[n+]2ccc3ccnc4c3c2-c2ccccc2-4)cc1.[Br-] | 1.5 | Non-Toxic | 6 | > 10 | 7.5
12 | 2.3 | – | – | – | – | 0.56 | 0.96 | 5.7 | – | CCOC(=O)C[n+]1ccc2c3c(nc4ccccc42)-c2ccccc2-c31.[Br-] | 5.9 | Non-Toxic | > 10 | – | –
13 | – | 1.5 | 3.12 | 0.52 | 0.78 | 0.033 | – | – | 50 | Fc1ccc2c(c1)-c1c3c-2nccc3cc[n+]1Cc1ccccc1.[Br-] | 0.53 | Non-Toxic | 5.6 | 1.3 | 2.5
14 | 21 | 3 | 6.25 | 0.18 | 0.78 | 0.0042 | 0.95 | 53.7 | 50 | Clc1cccc(C[n+]2ccc3ccnc4c3c2-c2ccccc2-4)c1.[Br-] | 0.055 | Non-Toxic | 1.15 | 0.68 | 1.6
15 | 7.5 | – | – | 19.7 | 50 | 3.2 | 0.5 | 35.8 | – | Cc1cc(C)cc(CS(=O)(=O)[O-])c1.N[n+]1ccc2ccnc3c2c1-c1ccccc1-3 | – | Non-Toxic | > 10 | – | –
16 | 4.3 | 1.5 | 3.12 | 0.95 | 3.12 | 0.04 | 0.98 | 9.75 | – | [Br-].c1ccc(C[n+]2ccc3cc(-c4ccccc4)nc4c3c2-c2ccccc2-4)cc1 | 0.25 | Non-Toxic | 0.7 | 1 | 1.2
17 | 75 | – | – | – | – | 0.5 | 0.83 | 242 | – | CCOC(=O)C[n+]1ccc2ccnc3c2c1-c1ccccc1-3.[Br-] | 7.6 | Non-Toxic | – | – | –
18 | 15 | 6.17 | 12.5 | 0.48 | 1.56 | 0.062 | 0.86 | 45 | 50 | Cc1ccc2c(c1)-c1c3c-2nccc3cc[n+]1Cc1ccccc1.[Br-] | 0.58 | Non-Toxic | 1.4 | 0.52 | 1.8
19 | 19 | 4.17 | 6.25 | 0.43 | 1.56 | 0.0225 | 0.5 | 101 | – | [Br-].c1ccc(C[n+]2ccc3ccnc4c3c2-c2ccccc2-4)cc1 | 1.5 | Non-Toxic | 5.4 | – | –

Row | Compound | IC50 [2] [µg/mL] | IC50 (Candida albicans) [µg/mL] | MIC80 (Candida albicans) [µg/mL] | IC50 (Cryptococcus neoformans) [µg/mL] | MIC80 (Cryptococcus neoformans) [µg/mL] | IC50 (Plasmodium falciparum) [µg/mL] | Ratio IC50 [3] | IC50 (DNA topoisomerase 1) [µM] | MIC80 [7] [µg/mL] | IC50 [1] [µg/mL] | Activity [4] | IC50 [5] [µg/mL] | IC50 [6] [µg/mL] | IC50 [8] [µg/mL]
20 | C[n+]1ccc2c3c(nc4ccccc42)-c2ccccc2-c31 | – | – | – | – | – | – | 0.83 and 1 | – | – | – | – | – | – | –
